ChEMBL document CHEMBL4196136, “Chemical Constituents of Thai Citrus hystrix and Their Antiausterity Activity against the PANC-1 Human Pancreatic Cancer Cell Line” (J Nat Prod, 2018)
Calls of active or inactive are those of the source. The rule behind the calls is not given here.

How the values were obtained:
PSN1 [1] = test: Antiausteritic activity against human PSN1 cells in nutrient-deprived medium measured after 24 hrs by WST8 assay; type: functional
Summary of the method: (§1)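 Cells kept in DMEM with 10% FBS at 37 °C, 5% CO2. Seeded at 1.5 × 10^4 cells/well in DMEM for 24 h, washed twice with PBS, then exposed 24 h to serially diluted samples in DMEM or nutrient-deprived medium (NDM). Viability by WST-8 (3 h, A450) from three-well means. PC50 is the concentration killing 50% of cells in NDM without toxicity in DMEM.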

PANC-1 [2] = test: Antiausteritic activity against human PANC1 cells in nutrient-deprived medium measured after 24 hrs by WST8 assay; type: functional; summary of the method: as §1
MIA PaCa-2 [3] = test: Antiausteritic activity against human MIAPaCa2 cells in nutrient-deprived medium measured after 24 hrs by WST8 assay; type: functional; summary of the method: as §1
PANC-1 [4] = test: Cytotoxicity against human PANC1 cells in DMEM measured after 24 hrs by WST8 assay; type: cell-based; settings: panc-1, 24 h; summary of the method: as §1
PSN1 [5] = test: Cytotoxicity against human PSN1 cells in DMEM measured after 24 hrs by WST8 assay; type: cell-based; settings: psn1, 24 h; summary of the method: as §1
MIA PaCa-2 [6] = test: Cytotoxicity against human MIAPaCa2 cells in DMEM measured after 24 hrs by WST8 assay; type: cell-based; settings: mia paca-2, 24 h; summary of the method: as §1
PANC-1 [7] = test: Inhibition of colony formation in human PANC1 cells in DMEM at 25 uM after 10 days by crystal violet staining based assay relative to control; type: functional; settings: PANC-1, 240 h
Summary of the method: (§2)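 PANC-1 at 500 cells/well in DMEM, attached 24 h at 37 °C, 5% CO2. Treated with 12.5 or 25 μM in DMEM and grown 10 days. Cells washed with PBS, fixed with 4% formaldehyde, stained 15 min with crystal violet. Colony area measured; three replicates.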

PANC-1 [8] = test: Antiausteritic activity against human PANC1 cells in nutrient deprived medium assessed as cell death at 10 uM measured every 10 mins for 24 hrs by phase contrast microscopic method; type: functional, cell-based
Summary of the method: (§3)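 PANC-1 (2 × 10^5) attached overnight in complete medium, washed twice with PBS, treated with 10 μM in NDM. Held in a stage-top incubator at 37 °C, 5% CO2. Phase-contrast images taken every 10 min for 24 h.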

PANC-1 [9] = test: Antiausteritic activity against human PANC1 cells in nutrient deprived medium assessed as plasma blebbing at 10 uM measured every 10 mins […] by phase contrast microscopic method; type: functional, cell-based; summary of the method: as §3
Homo sapiens = species: Homo sapiens; test: Inhibition of AKT/mTOR signaling in human PANC1 cells in nutrient deprived medium assessed as effect on mTOR phosphorylation up to 5 uM measured within 6 hrs by Western blot analysis; type: cell-based
Summary of the method: (§4)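 PANC-1 cells treated in nutrient-deprived medium. Proteins resolved by SDS-PAGE and transferred to PVDF. Membranes blocked, washed in PBS with 0.1% Tween 20, and incubated overnight with primary antibodies against p-Akt, Akt, p-mTOR and mTOR. GAPDH served as loading control.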

PANC-1 [10] = test: Inhibition of colony formation in human PANC1 cells in DMEM at 12.5 uM after 10 days by crystal violet staining based assay; type: functional, cell-based; summary of the method: as §2
PANC-1 [11] = test: Antimigratory activity in human PANC1 cells in DMEM assessed as cell migration at 10 uM after 24 hrs by wound healing assay (reference value: 95%); type: functional
PANC-1 [12] = test: Antiausteritic activity against human PANC1 cells in nutrient deprived medium assessed as cell shrinkage at 10 uM measured every 10 mins […] by phase contrast microscopic method; type: functional, cell-based; summary of the method: as §3
PANC-1 [13] = test: Antiausteritic activity against human PANC1 cells in nutrient deprived medium assessed as disintegration of cell organelles at 10 uM measured every 10 mins for 24 hrs by phase contrast microscopic method; type: functional, cell-based; summary of the method: as §3
PANC-1 [14] = test: Reduction in total AKT expression in human PANC1 cells in nutrient deprived medium at up to 5 uM measured within 6 hrs by Western blot analysis; type: functional, cell-based; summary of the method: as §4
PANC-1 [15] = test: Antiausteritic activity against human PANC1 cells in nutrient deprived medium assessed as induction of morphological changes at 6.25 to 25 uM after 24 hrs by ethidium bromide/acridine orange staining based microscopic method; type: functional, cell-based
Summary of the method: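 PANC-1 (2 × 10^5) seeded in 30 mm dishes overnight, washed twice with PBS, treated in NDM for 24 h in humidified CO2 incubator. Acridine orange/ethidium bromide double stain, 15 min in the dark. Fluorescence (red/green) and phase-contrast imaging at 20× objective.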

PANC-1 [16] = test: Antiausteritic activity against human PANC1 cells in nutrient deprived medium assessed as cell death at 25 uM after 24 hrs by ethidium bromide/acridine orange staining based microscopic method relative to control; type: functional
Summary of the method: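 PANC-1 cells seeded at 2 × 10^5 per 30 mm dish, attached overnight, PBS-washed twice, then exposed to compound in nutrient-deprived medium (NDM) for 24 h in humidified CO2 incubator. Acridine orange/ethidium bromide double stain added 15 min in dark; fluorescence (red/green) and phase-contrast images taken at 20× objective; red-fluorescing, morphologically altered cells scored as dead.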

With COc1cc(C[C@H]2C(=O)OC[C@@H]2Cc2ccc(OC)c(OC)c2)ccc1O [ARCTIGENIN] the PC50 (PSN1 [1]) was 0.7 µM, the PC50 (PANC-1 [2]) was 0.7 µM and the PC50 (MIA PaCa-2 [3]) was 1.9 µM.
CC1(C)O[C@H]1COc1c2ccoc2cc2oc(=O)ccc12 [OXYPEUCEDANIN] was tested, and the Activity (PANC-1 [4]) was “Non-Toxic”, the Activity (PSN1 [5]) was “Non-Toxic” and the PC50 (PSN1 [1]) was 74.6 µM. For the same molecule, the PC50 (PANC-1 [2]) was 76.5 µM, the PC50 (MIA PaCa-2 [3]) was 38 µM and the Activity (MIA PaCa-2 [6]) was “Non-Toxic”.
CC(C)(O)[C@H](O)COc1c2ccoc2cc2oc(=O)ccc12 [OXYPEUCEDANIN HYDRATE] was tested, and the Activity (PANC-1 [4]) was “Non-Toxic”, the Activity (PSN1 [5]) was “Non-Toxic” and the PC50 (PSN1 [1]) was 89.7 µM. The PC50 (PANC-1 [2]) was 41.2 µM, the PC50 (MIA PaCa-2 [3]) was 79.4 µM and the Activity (MIA PaCa-2 [6]) was “Non-Toxic”.
For CO[C@@H](COc1c2ccoc2cc2oc(=O)ccc12)C(C)(C)O, the Activity (PANC-1 [4]) was “Non-Toxic”, the Activity (PSN1 [5]) was “Non-Toxic” and the PC50 (PSN1 [1]) was 40.6 µM. The PC50 (PANC-1 [2]) was 18.8 µM, the PC50 (MIA PaCa-2 [3]) was 51.1 µM and the Activity (MIA PaCa-2 [6]) was “Non-Toxic”.
C/C(=C\COc1c2ccoc2cc2oc(=O)ccc12)CC[C@@H](O)C(C)(C)O was tested, and the Activity (PANC-1 [4]) was “Non-Toxic”, the Activity (PSN1 [5]) was “Non-Toxic” and the PC50 (PSN1 [1]) was 76.1 µM. For the same molecule, the PC50 (PANC-1 [2]) was 76.5 µM, the PC50 (MIA PaCa-2 [3]) was 49.4 µM and the Activity (MIA PaCa-2 [6]) was “Non-Toxic”.
In the case of COC(C)(C)[C@H](O)COc1c2ccoc2cc2oc(=O)ccc12, the Activity (PANC-1 [4]) is reported as “Non-Toxic”, the Activity (PSN1 [5]) is reported as “Non-Toxic” and the PC50 (PSN1 [1]) is reported as 89.7 µM. For the same molecule, the PC50 (PANC-1 [2]) was 89.6 µM, the PC50 (MIA PaCa-2 [3]) was 87 µM and the Activity (MIA PaCa-2 [6]) was “Non-Toxic”.
With CC(C)=CCC/C(C)=C/COc1c2ccoc2cc2oc(=O)ccc12 [BERGAMOTTIN] the inhibition at 25 µM (PANC-1 [7]) was 100%, the Activity (PANC-1 [8]) was “Active” and the Activity (PANC-1 [4]) was “Non-Toxic”. For the same molecule, the Activity (PSN1 [5]) was “Non-Toxic”, the Activity (PANC-1 [9]) was “Active” and the inhibition (Homo sapiens) was “Active”. For the same molecule, the inhibition (PANC-1 [10]) was “Active”, the Activity (PSN1 [1]) was “Dose-dependent effect” and the PC50 (PSN1 [1]) was 9.4 µM. The Activity (PANC-1 [11]) was 30%, the Activity (PANC-1 [12]) was “Active” and the Activity (PANC-1 [13]) was “Active”. For the same molecule, the Activity (PANC-1 [14]) was “Active”, the Activity (PANC-1 [15]) was “Active” and the Activity (PANC-1 [2]) was “Dose-dependent effect”. The PC50 (PANC-1 [2]) was 4.6 µM, the Activity (PANC-1 [16]) was 100% and the Activity (MIA PaCa-2 [3]) was “Dose-dependent effect”. The PC50 (MIA PaCa-2 [3]) was 2.2 µM and the Activity (MIA PaCa-2 [6]) was “Non-Toxic”.
For CC(C)=CCOc1c2ccoc2cc2oc(=O)ccc12 [ISOIMPERATORIN], the Activity (PANC-1 [4]) was “Non-Toxic”, the Activity (PSN1 [5]) was “Non-Toxic” and the PC50 (PSN1 [1]) was 41.7 µM. The PC50 (PANC-1 [2]) was 41.2 µM, the PC50 (MIA PaCa-2 [3]) was 37.2 µM and the Activity (MIA PaCa-2 [6]) was “Non-Toxic”.
With O=c1ccc2ccc(O)cc2o1 [UMBELLIFERONE] the Activity (PANC-1 [4]) was “Non-Toxic”, the Activity (PSN1 [5]) was “Non-Toxic” and the PC50 (PSN1 [1]) was >100 µM. For the same molecule, the PC50 (PANC-1 [2]) was >100 µM, the PC50 (MIA PaCa-2 [3]) was >100 µM and the Activity (MIA PaCa-2 [6]) was “Non-Toxic”.
For C=C(C)[C@@H](O)COc1c2ccoc2cc2oc(=O)ccc12, the Activity (PANC-1 [4]) was “Non-Toxic”, the Activity (PSN1 [5]) was “Non-Toxic” and the PC50 (PSN1 [1]) was >100 µM. The PC50 (PANC-1 [2]) was 86.6 µM, the PC50 (MIA PaCa-2 [3]) was >100 µM and the Activity (MIA PaCa-2 [6]) was “Non-Toxic”.
In the case of COC(C)(C)[C@H](O)CC/C(C)=C/COc1c2ccoc2cc2oc(=O)ccc12, the Activity (PANC-1 [4]) is reported as “Non-Toxic”, the Activity (PSN1 [5]) is reported as “Non-Toxic” and the PC50 (PSN1 [1]) is reported as 37.8 µM. The PC50 (PANC-1 [2]) was 37.8 µM, the PC50 (MIA PaCa-2 [3]) was 37.1 µM and the Activity (MIA PaCa-2 [6]) was “Non-Toxic”.
